For eight molecules, MIC and Ki results are on record in ChEMBL document CHEMBL1641489, “Syntheses, structures and antibiotic activities of LpxC inhibitors based on the diacetylene scaffold” (Bioorg Med Chem, 2011).

In assay [1] the test system is Escherichia coli. The assay is described as follows: Antibacterial activity against Escherichia coli W3110RL replaced with Rhizobium leguminosarum lpxC gene by NCCLS assay. The format is functional. In outline: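 MIC by the NCCLS protocol in LB medium with 5% DMSO. Strain: E. coli with native lpxC replaced by the R. leguminosarum gene.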
Assay [2] deals with Escherichia coli. The assay is described as follows: Antibacterial activity against Escherichia coli W3110 by NCCLS assay. It counts as functional. The essentials:
(§1)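 Broth microdilution MIC per NCCLS protocol, adapted to 96-well format in LB medium containing 5% DMSO; MIC taken as lowest concentration inhibiting bacterial growth.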

The test system of assay [3] is Escherichia coli. The assay is described as follows: Antibacterial activity against Escherichia coli W3110PA replaced with Pseudomonas aeruginosa lpxC gene by NCCLS assay. It counts as functional. The essentials:
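MIC by the NCCLS protocol in LB medium with 5% DMSO. Strain: W3110 with chromosomal lpxC swapped for P. aeruginosa lpxC. The swap was made by λ-red recombination in DY330 and moved into W3110 by P1vir transduction, selecting on LB/agar with 15 μg/mL L-161,240 and 10 mM sodium citrate.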

For another assay, the system named is Pseudomonas aeruginosa. The assay is described as follows: Antibacterial activity against Pseudomonas aeruginosa PAO1 by NCCLS assay. The format is functional. In outline:
as §1

Assay [4] addresses T1, UDP-3-O-acyl-N-acetylglucosamine deacetylase (Escherichia coli K-12, UniProt P0A725).
T1 sequence (P0A725 whole entry): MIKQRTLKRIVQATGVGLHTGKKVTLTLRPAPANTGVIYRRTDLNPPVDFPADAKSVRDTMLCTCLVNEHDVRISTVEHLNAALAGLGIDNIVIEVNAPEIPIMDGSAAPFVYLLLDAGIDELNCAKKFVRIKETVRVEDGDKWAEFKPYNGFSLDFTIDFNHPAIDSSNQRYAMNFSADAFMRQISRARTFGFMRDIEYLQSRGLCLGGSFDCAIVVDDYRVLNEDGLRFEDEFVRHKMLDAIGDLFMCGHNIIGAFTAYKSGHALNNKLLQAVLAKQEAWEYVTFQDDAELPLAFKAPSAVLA
As to the kind of experiment: Inhibition of Escherichia coli LpxC.

In brackets after ≈: the same amount, converted by molar mass. A value given as a limit tells only on which side of the number the result lay.

On to `C[C@@H](O)[C@H](NC(=O)c1ccc(C#CC#Cc2ccccc2)cc1)C(=O)NO`, for which the MIC – broadly, the lowest concentration found to suppress growth – against Escherichia coli [1] amounted to 6.3 µg/mL (≈ 17.4 µM); with Escherichia coli [2], 0.05 µg/mL (≈ 0.138 µM); with Escherichia coli [3], 0.7 µg/mL (≈ 1.93 µM); against Pseudomonas aeruginosa, 0.7 µg/mL (≈ 1.93 µM). Further, the Ki turned out to be 180 pM in assay [4] (read-out: Ki) and 550 pM in assay [4] (read-out: Ki(app)).

Regarding `C[C@@H](O)[C@H](NC(=O)c1ccc(C#CC#Cc2ccc(N)cc2)cc1)C(=O)NO`, the MIC in the assay with Escherichia coli [1] was 3.9 µg/mL (≈ 10.3 µM); in the assay with Escherichia coli [2], 0.03 µg/mL (≈ 0.0795 µM); in the assay with Escherichia coli [3], 0.5 µg/mL (≈ 1.32 µM); in the assay with Pseudomonas aeruginosa, 0.5 µg/mL (≈ 1.32 µM).

On to `C[C@@H](O)[C@H](NC(=O)c1ccc(C#CC#Cc2cccc(N)c2)cc1)C(=O)NO`, for which the MIC turned out to be 6.3 µg/mL (≈ 16.7 µM) with Escherichia coli [1], 0.06 µg/mL (≈ 0.159 µM) with Escherichia coli [2], 1.3 µg/mL (≈ 3.44 µM) in the assay with Escherichia coli [3] and 1.3 µg/mL (≈ 3.44 µM) with Pseudomonas aeruginosa.

Regarding `C[C@@H](O)[C@H](NC(=O)c1ccc(C#CC#Cc2ccccc2N)cc1)C(=O)NO`, the MIC is > 25 µg/mL against Escherichia coli [1], 0.5 µg/mL (≈ 1.32 µM) with Escherichia coli [2], 8.3 µg/mL (≈ 22 µM) with Escherichia coli [3] and 12.5 µg/mL (≈ 33.1 µM) in the assay on Pseudomonas aeruginosa.

For `C[C@H](O)[C@H](NC(=O)c1ccc(C#CC#Cc2ccc(N)cc2)cc1)C(=O)NO`, the MIC in the assay on Escherichia coli [1] came to 12.5 µg/mL (≈ 33.1 µM); in the assay on Escherichia coli [2], 0.07 µg/mL (≈ 0.185 µM); in the assay with Escherichia coli [3], 0.8 µg/mL (≈ 2.12 µM); against Pseudomonas aeruginosa it was 0.9 µg/mL (≈ 2.38 µM).

With `C[C@@H](O)[C@@H](NC(=O)c1ccc(C#CC#Cc2ccc(N)cc2)cc1)C(=O)NO`, the MIC against Escherichia coli [1] was > 25 µg/mL; in the assay with Escherichia coli [2] it was 6.3 µg/mL (≈ 16.7 µM); with Escherichia coli [3], > 25 µg/mL; with Pseudomonas aeruginosa, > 25 µg/mL.

As to `C[C@H](O)[C@@H](NC(=O)c1ccc(C#CC#Cc2ccc(N)cc2)cc1)C(=O)NO`, the minimum inhibitory concentration (MIC) is > 25 µg/mL against Escherichia coli [1], 3.1 µg/mL (≈ 8.21 µM) in the assay on Escherichia coli [2], > 25 µg/mL against Escherichia coli [3] and > 25 µg/mL in the assay with Pseudomonas aeruginosa.

Take `C[C@@H](O)[C@H](NC(=O)c1ccc(C#Cc2ccc(CN3CCOCC3)cc2)cc1)C(=O)NO`: the MIC turned out to be 125 µg/mL (≈ 286 µM) in the assay on Escherichia coli [1], 0.2 µg/mL (≈ 0.457 µM) in the assay with Escherichia coli [2], 1.3 µg/mL (≈ 2.97 µM) with Escherichia coli [3] and 1.6 µg/mL (≈ 3.66 µM) in the assay on Pseudomonas aeruginosa.
